3 compounds from ChEMBL document CHEMBL1135477, “Antifungal agents. 10. New derivatives of 1-[(aryl)[4-aryl-1H-pyrrol-3-yl]methyl]-1H-imidazole, synthesis, anti-candida activity, and quantitative structure-analysis relationship studies” (J Med Chem, 2002) can be followed below.

SMILES strings stand for the structures. In brackets after ≈: the same amount, converted by molar mass. Bounds are passed on as bounds.

Common to all, as to type: functional
Assay [1] has as its system Candida. Briefly: Tested In vitro for antifungal activity against candida Spp (Candida glabrata, Candida krusei) at pH 7.2. An outline of the steps: (§1)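 Inocula were 10³/mL, pre-grown 18 h at 37 °C. MIC is the lowest concentration with no visible growth versus a blank at 24 h, 37 °C. The mean MIC is ΣMICi over the strain number; MIC50/MIC90 are also reported.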
The test system of assay [2] is Candida albicans. Briefly: In vitro antifungal activity against 40 strains at pH 7.2. The gist of the method:
(§2)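 Inocula were 10³/mL, pre-grown 18 h at 37 °C. MIC is the lowest concentration with no visible growth versus a DMSO/water blank at 24 h, 37 °C. The mean MIC is ΣMICi over the total strain number; MIC50/MIC90 cover 50%/90% of strains.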

Assay [3] has as its system Candida. Briefly: Tested in vitro for antifungal activity against candida Spp (Candida glabrata, Candida krusei) at pH 7.2 (percent of resistant species at 256 ug/mL). The gist of the method:
(§3)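 Broth serial-dilution test in Sabouraud broth at pH 7.2 or 5.8, against 3 fresh clinical non-albicans isolates (two C. glabrata, one C. krusei). Inocula were 10³/mL, pre-grown 18 h at 37 °C. Compound was twofold-diluted over 0.25–256 µg/mL and read at 24 h, 37 °C for visible growth.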

In assay [4] the test system is Candida albicans. Briefly: In vitro antifungal activity against 40 strains at pH 5.8,(percent of resistant species at 256 ug/mL). The gist of the method:
(§4)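 Broth serial-dilution test in Sabouraud broth at pH 7.2 or 5.8, against 40 fresh clinical C. albicans isolates from hospitalized patients. Inocula were 10³/mL, pre-grown 18 h at 37 °C in Sabouraud dextrose broth. Compound from a DMSO/water stock was twofold-diluted over 0.25–256 µg/mL. Visible growth was read at 24 h, 37 °C.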

In assay [5] the test system is Candida albicans. Briefly: Tested In vitro for antifungal activity at pH 5.8.
Assay [6] has as its system Candida albicans. Nature of the assay: In vitro antifungal activity against 40 strains at pH 7.2 minimum inhibitory concentration. The gist of the method: as §2
In assay [7] the test system is Candida. Briefly: In vitro antifungal activity against candida Spp (Candida glabrata, Candida krusei) at pH 5.8,(percent of resistant species at 256 ug/mL). The gist of the method:
as §3

For assay [8], the system named is Candida. Briefly: Tested In vitro for antifungal activity against candida Spp (Candida glabrata, Candida krusei) at pH 5.8. The gist of the method: as §1
Assay [9] concerns Candida albicans. Nature of the assay: In vitro antifungal activity against 40 strains at pH 7.2,(percent of resistant species at 256 ug/mL). The gist of the method: as §4
The test system of assay [10] is Candida albicans. Nature of the assay: In vitro antifungal activity against 40 strains at pH 7.2, (percent of resistant species at 256 ug/mL). The gist of the method: as §4
Assay [11] concerns Candida albicans. Briefly: In vitro antifungal activity against 40 strains of Candida albicans at pH 5.8; value ranges from <0.25 to 8. The gist of the method:
(§5)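 Broth serial-dilution MIC against 40 clinical C. albicans isolates from hospitalized patients, grown in Sabouraud broth at pH 7.2 or 5.8. Cells were pre-grown 18 h at 37 °C, inoculated at 10³/mL, and read at 24 h, 37 °C. Doubling dilutions ran 0.25–256 μg/mL from a DMSO/water solution. MIC was the lowest concentration with no visible growth against a DMSO/water blank.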

The subject of assay [12] is Candida albicans. Briefly: In vitro antifungal activity against 40 strains of Candida albicans at pH 5.8. An outline of the steps: as §5
Assay [13] deals with Candida. Briefly: Tested In vitro for antifungal activity against Candida species. at pH 7.2; (range is from 0.5 to 1). An outline of the steps:
(§6)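 Liquid serial-dilution MIC against 3 freshly isolated clinical Candida strains (two C. glabrata, one C. krusei) in Sabouraud broth at pH 7.2 or 5.8. Inoculum was 10³/mL after 18 h pre-culture at 37 °C, read at 24 h, 37 °C. Range was 0.25–256 μg/mL. Endpoint was no visible growth versus a DMSO/water blank.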

Assay [14] relates to Candida. Nature of the assay: Tested in vitro for antifungal activity against Candida species. at pH 5.8; (percent of resistant species at 256 ug/mL). An outline of the steps: as §3
Assay [15] concerns Candida albicans. Briefly: In vitro antifungal activity against 40 strains of Candida albicans at pH 7.2; (percent of resistant species (R) at 256 ug/mL). The gist of the method: as §4
Assay [16] deals with Candida. Nature of the assay: Tested In vitro for antifungal activity against Candida species. at pH 7.2; (percent of resistant species at 256 ug/mL). The gist of the method:
as §3

Assay [17] relates to Candida albicans. Nature of the assay: In vitro antifungal activity against 40 strains of Candida albicans at pH 5.8; (percent of resistant species at 256 ug/mL). The gist of the method:
as §4

Assay [18] relates to Candida. Briefly: Tested in vitro for antifungal activity against Candida species. at pH 5.8; value ranges from <0.25 to 0.25. An outline of the steps: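 Fresh clinical isolates (two C. glabrata, one C. krusei) were pre-grown 18 h at 37 °C in Sabouraud dextrose broth. Broth double-dilution was run in Sabouraud broth at pH 5.8 or 7.2 over 0.25–256 µg/mL from a DMSO/water stock, with 10³/mL inoculum.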

Assay [19] has as its system Candida albicans. Briefly: In vitro antifungal activity against 40 strains of Candida albicans at pH 7.2. An outline of the steps:
as §5

For assay [20], the system named is Candida. Nature of the assay: Tested in vitro for antifungal activity against Candida species. at pH 5.8. An outline of the steps: as §6
The test system of assay [21] is Candida. Nature of the assay: Tested In vitro for antifungal activity against Candida species. at pH 7.2. An outline of the steps: as §6
For assay [22], the system named is Candida albicans. Nature of the assay: In vitro antifungal activity against 40 strains of Candida albicans at pH 7.2; minimum inhibitory concentration; value ranges from <0.25 to 16. The gist of the method:
as §5

For `c1ccc(-c2ccc(C(c3ccccc3)n3ccnc3)cc2)cc1` (stereo not drawn) [BIFONAZOLE], the MIC in assay [1] was 4.16 µg/mL (≈ 13.4 µM); in assay [2], 2.44 µg/mL (≈ 7.86 µM); in assay [5] it was 5.85 µg/mL (≈ 18.8 µM); in [8], 4 µg/mL (≈ 12.9 µM). The MIC50 in [1] was 4 µg/mL (≈ 12.9 µM); in assay [2] it was 2 µg/mL (≈ 6.44 µM); in [5] it was 2 µg/mL (≈ 6.44 µM); in assay [8], 4 µg/mL (≈ 12.9 µM). The MIC90 in assay [1] came to 8 µg/mL (≈ 25.8 µM); in assay [2] it was 4 µg/mL (≈ 12.9 µM); in assay [5] it was 4 µg/mL (≈ 12.9 µM); in [8], 32 µg/mL (≈ 103 µM). The Range in assay [1] was 0.5 µg/mL; in assay [5], 1 µg/mL; in [6], 0.5 µg/mL; in assay [8], 2 µg/mL. The Resistance in [3], in assay [4], in [7] and in [9] was 0% in each case.
As to `CC(=O)N1CCN(c2ccc(OCC3COC(Cn4ccnc4)(c4ccc(Cl)cc4Cl)O3)cc2)CC1` (stereo not drawn) [KETOCONAZOLE], the MIC worked out at 8.6 µg/mL (≈ 16.2 µM) in assay [1], 9.26 µg/mL (≈ 17.4 µM) in assay [2], 6.35 µg/mL (≈ 11.9 µM) in [5] and 6.53 µg/mL (≈ 12.3 µM) in assay [8]. The values for the MIC50 in [1], in assay [2] and in [8] were 8 µg/mL (≈ 15.1 µM), 8 µg/mL (≈ 15.1 µM) and 32 µg/mL (≈ 60.2 µM), respectively. Moreover, the MIC90 in assay [1] amounted to 16 µg/mL (≈ 30.1 µM); in assay [2], 32 µg/mL (≈ 60.2 µM); in [8], 128 µg/mL (≈ 241 µM). The Range in assay [1] is 2 µg/mL; in assay [5], below 0.25 µg/mL; in assay [6], 2 µg/mL; in [8] it was below 0.25 µg/mL. Besides, the Resistance in [10], in assay [3], in assay [4] and in [7] was 0% in each case.
As for `Clc1ccc(COC(Cn2ccnc2)c2ccc(Cl)cc2Cl)c(Cl)c1` (stereo not drawn) [MICONAZOLE], the Range was below 8 µg/mL in assay [11], 1 µg/mL in [13], below 0.25 µg/mL in assay [18] and 16 µg/mL in assay [22]. Also, the MIC in assay [12] amounted to 0.57 µg/mL (≈ 1.37 µM); in [19] it was 1.16 µg/mL (≈ 2.79 µM); in assay [20] it was 0.156 µg/mL (≈ 0.375 µM); in assay [21], 0.83 µg/mL (≈ 1.99 µM). Also, the MIC50 in assay [12] was found to be 0.5 µg/mL (≈ 1.2 µM); in assay [19] it was 0.5 µg/mL (≈ 1.2 µM); in assay [20], 0.5 µg/mL (≈ 1.2 µM); in [21], 1 µg/mL (≈ 2.4 µM). The MIC90 in assay [12] is 2 µg/mL (≈ 4.81 µM); in [19] it was 2 µg/mL (≈ 4.81 µM); in assay [20], 8 µg/mL (≈ 19.2 µM); in assay [21], 1 µg/mL (≈ 2.4 µM). Moreover, the Resistance in assay [14], in [15], in [16] and in assay [17] was 0% throughout.
